Key:
Settings in all cases: stereoisomer not certain
[1] = biological target: T1, OR8D1 (Homo sapiens) (UniProt Q8WZ84)
T1 sequence (whole entry): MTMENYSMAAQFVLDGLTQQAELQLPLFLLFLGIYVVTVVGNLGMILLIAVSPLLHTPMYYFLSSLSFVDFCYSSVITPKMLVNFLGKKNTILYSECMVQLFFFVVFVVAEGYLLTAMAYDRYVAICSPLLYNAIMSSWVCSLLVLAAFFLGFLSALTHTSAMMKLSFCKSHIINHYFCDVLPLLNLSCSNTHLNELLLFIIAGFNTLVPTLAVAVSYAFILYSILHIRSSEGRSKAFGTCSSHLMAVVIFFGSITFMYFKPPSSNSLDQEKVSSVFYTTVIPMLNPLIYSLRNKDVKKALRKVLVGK
Outline: (§1)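 Assay methods differ from source to source, frequently being transient luciferase assays in mammalian cell lines. For each receptor–molecule pair, the label responsive (active) applies when the original authors judged the measured signal statistically different from baseline, and non-responsive (inactive) applies otherwise.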

[2] = biological target: OR8B8 (Homo sapiens) (UniProt Q15620)
Chain of OR8B8 (Homo sapiens) (Q15620 whole entry): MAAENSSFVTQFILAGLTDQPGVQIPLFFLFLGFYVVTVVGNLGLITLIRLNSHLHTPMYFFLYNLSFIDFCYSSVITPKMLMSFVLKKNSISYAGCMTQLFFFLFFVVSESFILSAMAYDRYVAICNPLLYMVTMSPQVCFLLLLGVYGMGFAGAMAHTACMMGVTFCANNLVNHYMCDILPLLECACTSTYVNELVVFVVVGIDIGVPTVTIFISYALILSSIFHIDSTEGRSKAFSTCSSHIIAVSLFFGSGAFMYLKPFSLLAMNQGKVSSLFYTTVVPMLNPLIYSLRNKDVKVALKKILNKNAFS
Outline: as §1

[3] = biological target: OR8D2 (Homo sapiens) (UniProt Q9GZM6)
Chain of OR8D2 (Homo sapiens) (Q9GZM6 whole entry): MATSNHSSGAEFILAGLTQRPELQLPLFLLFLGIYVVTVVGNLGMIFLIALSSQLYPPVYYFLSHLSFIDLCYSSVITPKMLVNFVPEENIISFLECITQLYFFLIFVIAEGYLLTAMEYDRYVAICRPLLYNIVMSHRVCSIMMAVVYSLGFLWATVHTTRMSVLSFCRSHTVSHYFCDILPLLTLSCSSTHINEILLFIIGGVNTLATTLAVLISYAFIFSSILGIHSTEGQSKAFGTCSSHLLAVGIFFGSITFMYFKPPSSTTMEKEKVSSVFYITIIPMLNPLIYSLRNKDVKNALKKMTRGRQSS
Outline: as §1

[4] = biological target: OR8D4 (Homo sapiens) (UniProt Q8NGM9)
Chain of OR8D4 (Homo sapiens) (Q8NGM9 whole entry): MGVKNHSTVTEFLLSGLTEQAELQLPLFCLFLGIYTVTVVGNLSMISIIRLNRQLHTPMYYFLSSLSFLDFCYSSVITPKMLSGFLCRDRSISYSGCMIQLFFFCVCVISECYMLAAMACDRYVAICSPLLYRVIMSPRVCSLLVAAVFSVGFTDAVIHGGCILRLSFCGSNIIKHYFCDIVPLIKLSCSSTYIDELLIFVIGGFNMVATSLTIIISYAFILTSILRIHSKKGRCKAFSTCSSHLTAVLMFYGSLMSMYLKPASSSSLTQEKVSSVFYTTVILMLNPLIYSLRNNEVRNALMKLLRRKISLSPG
Outline: as §1

[5] = biological target: OR8G1 (Homo sapiens) (UniProt Q15617)
Chain of OR8G1 (Homo sapiens) (Q15617 whole entry): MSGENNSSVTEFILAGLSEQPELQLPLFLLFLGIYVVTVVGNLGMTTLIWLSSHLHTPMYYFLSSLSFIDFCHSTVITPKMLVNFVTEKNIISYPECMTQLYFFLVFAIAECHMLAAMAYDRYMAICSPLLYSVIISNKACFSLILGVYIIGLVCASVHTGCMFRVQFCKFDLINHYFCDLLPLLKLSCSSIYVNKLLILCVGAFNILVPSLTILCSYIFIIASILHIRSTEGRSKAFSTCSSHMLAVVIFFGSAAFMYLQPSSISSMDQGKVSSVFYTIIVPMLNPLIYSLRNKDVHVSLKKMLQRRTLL
Outline: as §1

[6] = biological target: OR8G5 (Homo sapiens) (UniProt Q8NG78)
Chain of OR8G5 (Homo sapiens) (Q8NG78 whole entry): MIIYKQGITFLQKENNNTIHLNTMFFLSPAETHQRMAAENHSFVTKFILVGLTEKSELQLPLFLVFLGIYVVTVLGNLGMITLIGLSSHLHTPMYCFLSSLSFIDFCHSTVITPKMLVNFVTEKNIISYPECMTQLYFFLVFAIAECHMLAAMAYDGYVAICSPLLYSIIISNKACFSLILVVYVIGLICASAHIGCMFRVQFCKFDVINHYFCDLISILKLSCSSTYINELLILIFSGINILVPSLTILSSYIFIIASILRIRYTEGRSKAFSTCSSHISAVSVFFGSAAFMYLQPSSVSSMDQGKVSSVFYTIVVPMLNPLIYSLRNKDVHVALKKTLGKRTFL
Outline: as §1

[7] = biological target: OR8H1 (Homo sapiens) (UniProt Q8NGG4)
Chain of OR8H1 (Homo sapiens) (Q8NGG4 whole entry): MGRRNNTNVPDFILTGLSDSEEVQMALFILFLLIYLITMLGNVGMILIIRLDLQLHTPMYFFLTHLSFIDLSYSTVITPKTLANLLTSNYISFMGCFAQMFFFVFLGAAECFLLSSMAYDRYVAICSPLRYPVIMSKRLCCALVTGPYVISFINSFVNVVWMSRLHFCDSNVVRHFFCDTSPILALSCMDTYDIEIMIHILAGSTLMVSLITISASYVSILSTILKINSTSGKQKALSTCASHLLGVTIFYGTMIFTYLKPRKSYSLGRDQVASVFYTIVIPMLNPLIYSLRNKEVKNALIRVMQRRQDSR
Outline: as §1

[8] = biological target: OR8H2 (Homo sapiens) (UniProt Q8N162)
Chain of OR8H2 (Homo sapiens) (Q8N162 whole entry): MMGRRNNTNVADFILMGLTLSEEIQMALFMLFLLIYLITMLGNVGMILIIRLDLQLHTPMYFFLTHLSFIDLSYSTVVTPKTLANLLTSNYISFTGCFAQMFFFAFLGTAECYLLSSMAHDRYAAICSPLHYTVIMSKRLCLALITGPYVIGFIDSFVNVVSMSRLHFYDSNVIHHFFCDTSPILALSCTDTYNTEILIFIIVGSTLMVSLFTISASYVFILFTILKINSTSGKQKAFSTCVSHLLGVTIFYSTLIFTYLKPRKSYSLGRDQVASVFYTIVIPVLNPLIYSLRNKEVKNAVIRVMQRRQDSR
Outline: as §1

[9] = biological target: OR8H3 (Homo sapiens) (UniProt Q8N146)
Chain of OR8H3 (Homo sapiens) (Q8N146 whole entry): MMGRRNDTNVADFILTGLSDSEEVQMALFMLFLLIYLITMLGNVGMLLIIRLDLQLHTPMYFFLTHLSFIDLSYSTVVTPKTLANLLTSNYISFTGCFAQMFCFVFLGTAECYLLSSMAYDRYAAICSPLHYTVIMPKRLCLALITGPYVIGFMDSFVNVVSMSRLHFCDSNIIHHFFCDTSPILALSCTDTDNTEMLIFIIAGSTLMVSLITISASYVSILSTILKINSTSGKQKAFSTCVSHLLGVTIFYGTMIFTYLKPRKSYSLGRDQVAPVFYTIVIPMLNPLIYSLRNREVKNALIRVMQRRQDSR
Outline: as §1

[10] = biological target: OR8I2 (Homo sapiens) (UniProt Q8N0Y5)
Chain of OR8I2 (Homo sapiens) (Q8N0Y5 whole entry): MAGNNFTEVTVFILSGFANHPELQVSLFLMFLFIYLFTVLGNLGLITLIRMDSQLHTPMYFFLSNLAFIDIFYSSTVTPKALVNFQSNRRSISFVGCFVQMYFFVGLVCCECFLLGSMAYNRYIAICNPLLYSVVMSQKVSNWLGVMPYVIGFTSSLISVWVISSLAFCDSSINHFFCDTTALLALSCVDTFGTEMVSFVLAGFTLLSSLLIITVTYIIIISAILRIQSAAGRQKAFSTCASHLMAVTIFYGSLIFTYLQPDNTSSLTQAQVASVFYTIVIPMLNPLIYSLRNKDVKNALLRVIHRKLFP
Outline: as §1

[11] = biological target: OR8J1 (Homo sapiens) (UniProt Q8NGP2)
Chain of OR8J1 (Homo sapiens) (Q8NGP2 whole entry): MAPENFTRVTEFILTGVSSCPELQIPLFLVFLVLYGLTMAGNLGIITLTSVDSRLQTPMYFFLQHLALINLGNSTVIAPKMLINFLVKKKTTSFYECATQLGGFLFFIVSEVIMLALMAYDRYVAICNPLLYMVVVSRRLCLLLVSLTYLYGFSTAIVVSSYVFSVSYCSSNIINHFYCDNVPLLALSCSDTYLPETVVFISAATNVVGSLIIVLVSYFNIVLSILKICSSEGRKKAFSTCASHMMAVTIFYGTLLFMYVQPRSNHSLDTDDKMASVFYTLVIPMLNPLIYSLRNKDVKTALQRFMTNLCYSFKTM
Outline: as §1

[12] = biological target: OR8J2 (Homo sapiens) (UniProt Q8NGG1)
Chain of OR8J2 (Homo sapiens) (Q8NGG1 whole entry): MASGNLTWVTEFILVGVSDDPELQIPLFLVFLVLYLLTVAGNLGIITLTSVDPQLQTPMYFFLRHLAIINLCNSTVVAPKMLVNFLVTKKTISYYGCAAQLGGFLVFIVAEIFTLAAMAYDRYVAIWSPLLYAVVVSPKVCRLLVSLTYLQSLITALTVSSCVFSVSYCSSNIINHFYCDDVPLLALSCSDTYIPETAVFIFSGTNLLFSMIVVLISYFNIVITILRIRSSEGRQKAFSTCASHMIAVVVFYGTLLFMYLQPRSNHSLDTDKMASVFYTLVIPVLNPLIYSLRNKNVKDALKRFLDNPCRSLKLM
Outline: as §1

[13] = biological target: OR8J3 (Homo sapiens) (UniProt Q8NGG0)
Chain of OR8J3 (Homo sapiens) (Q8NGG0 whole entry): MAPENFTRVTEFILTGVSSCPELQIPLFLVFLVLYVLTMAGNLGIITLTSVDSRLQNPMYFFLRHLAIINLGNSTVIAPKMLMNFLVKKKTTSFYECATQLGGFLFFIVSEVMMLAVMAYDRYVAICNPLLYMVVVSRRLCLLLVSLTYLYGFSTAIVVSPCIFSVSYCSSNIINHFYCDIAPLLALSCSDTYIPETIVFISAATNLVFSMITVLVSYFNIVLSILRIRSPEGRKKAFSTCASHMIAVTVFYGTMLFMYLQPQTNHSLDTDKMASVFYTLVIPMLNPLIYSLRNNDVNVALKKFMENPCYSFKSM
Outline: as §1

[14] = system: OR8B8 L101P
Chain of OR8B8 L101P (as listed by the source, stated change not applied): as the sequence (Q15620 whole entry) above, with L101P counted along it
Outline: as §1

[15] = system: OR8D1 C127G L194P
Outline: as §1

[16] = system: OR8D1 L194P
Chain of OR8D1 L194P (as listed by the source, stated change not applied): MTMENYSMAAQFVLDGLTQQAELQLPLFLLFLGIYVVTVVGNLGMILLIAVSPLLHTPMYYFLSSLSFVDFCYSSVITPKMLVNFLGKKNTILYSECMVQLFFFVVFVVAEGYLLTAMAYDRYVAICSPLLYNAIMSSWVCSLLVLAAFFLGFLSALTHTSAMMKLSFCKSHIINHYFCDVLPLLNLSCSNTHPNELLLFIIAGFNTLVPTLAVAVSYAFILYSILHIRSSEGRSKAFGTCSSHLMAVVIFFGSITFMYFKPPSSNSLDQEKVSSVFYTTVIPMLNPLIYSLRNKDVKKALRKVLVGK
Outline: as §1

[17] = system: OR8D4 C120Y R133K
Outline: as §1

[18] = system: OR8H2 H120Y Y169C V284M
Outline: as §1

[19] = system: OR8H3
Chain of OR8H3 (as listed by the source): as the sequence (Q8N146 whole entry) above, with P137S counted along it
Outline: as §1

[20] = system: OR8J1
Chain of OR8J1 (as listed by the source): as the sequence (Q8NGP2 whole entry) above, with Y120C counted along it
Outline: as §1

Measured: odorant receptor agonist call

C=CCc1ccc(OC)cc1
inactive: [1]

C=CCSSCC=C
inactive: [1]

CSSC
inactive: [1]

Cc1c([N+](=O)[O-])c(C)c([N+](=O)[O-])c(C(C)(C)C)c1[N+](=O)[O-]
not listed: [14] | [15] | [16] | [17] | [18] | [19] | [20]
inactive: all other assays above

COc1ccc(C=O)cc1
inactive: [1]

SCc1ccco1
inactive: [1]

Cc1ccccc1O
inactive: [1]

O=Cc1ccc2c(c1)OCO2
inactive: [1]

CCOC(=O)Cc1ccccc1
inactive: [1]

C=CCOC(=O)Cc1ccccc1
not listed: [12]
inactive: all other assays above

Cc1ccc(O)c(C)c1
inactive: [1]

NCC(=O)c1ccccc1
inactive: [1]

Source: the M2OR odorant receptor database
